A short description of series [1]: Cytotoxicity against mouse Hepa-1c1c7 cells assessed as cell survival at 5 uM after 48 hrs by MTT assay. The note with it: read-out: Activity. The format is cell-based. In a few lines:
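MTT (0.5 mg/ml) added for 3 h at 37 °C, formazan dissolved in DMSO and read at 590 nm. Survival (%) = (A treated − A blank)/(A untreated − A blank) × 100.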

Series [2] addresses T1, CYP1A1 (Mus musculus, UniProt P30561).
T1 sequence (P30561 whole entry): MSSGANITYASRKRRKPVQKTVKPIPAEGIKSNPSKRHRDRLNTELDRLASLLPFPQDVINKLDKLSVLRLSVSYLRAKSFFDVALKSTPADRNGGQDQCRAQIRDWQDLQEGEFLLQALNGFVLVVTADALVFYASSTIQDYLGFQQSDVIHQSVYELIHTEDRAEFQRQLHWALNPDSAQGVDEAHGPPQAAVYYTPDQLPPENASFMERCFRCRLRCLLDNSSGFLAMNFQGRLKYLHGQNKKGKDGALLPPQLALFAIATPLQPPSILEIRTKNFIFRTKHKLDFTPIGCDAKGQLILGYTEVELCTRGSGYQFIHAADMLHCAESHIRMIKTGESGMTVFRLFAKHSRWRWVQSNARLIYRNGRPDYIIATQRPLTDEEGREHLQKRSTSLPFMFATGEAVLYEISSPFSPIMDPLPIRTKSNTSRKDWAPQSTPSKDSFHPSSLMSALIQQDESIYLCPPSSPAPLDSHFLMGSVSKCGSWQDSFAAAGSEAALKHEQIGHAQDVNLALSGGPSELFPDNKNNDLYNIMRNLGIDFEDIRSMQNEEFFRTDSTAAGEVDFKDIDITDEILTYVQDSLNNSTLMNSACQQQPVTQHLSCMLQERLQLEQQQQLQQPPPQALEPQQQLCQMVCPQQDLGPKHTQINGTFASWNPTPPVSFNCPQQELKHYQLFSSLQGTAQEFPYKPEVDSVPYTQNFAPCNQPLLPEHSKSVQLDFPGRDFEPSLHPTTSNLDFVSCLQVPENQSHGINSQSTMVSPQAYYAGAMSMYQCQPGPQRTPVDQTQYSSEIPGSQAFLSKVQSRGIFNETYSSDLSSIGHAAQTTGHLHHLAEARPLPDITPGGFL
In words: (§1) Induction of Ah receptor in mouse Hepa-1c1c7 cells assessed as induction of CYP1A1 activity at 1 uM after 48 hrs by EROD assay relative to control. The format is cell-based. The note with it: Hepa-1c1c7 cells, probe ethoxyresorufin (EROD), read-out: FC. In a few lines: (§2)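 Hepa1c1c7 cells at 10⁴/well grown 24 h, then given compound at one fixed concentration for 48 h. After a PBS wash, cells incubated 40 min at 37 °C with 5 µM 7-ethoxyresorufin plus 2 mM salicylamide. Resorufin fluorescence read at ex 530/em 590 nm. Fold induction = (F cells+compound − F blank)/(F control − F blank); mean ± SD, n = 3.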

The nature of series [3]: Induction of NQO1 activity in mouse Hepa-1c1c7 cells at 1 uM after 48 hrs relative to control.
The test system of series [4] is Hepa-1c1c7. In words: Increase of Nrf2 protein level in mouse Hepa-1c1c7 cells at 10 uM for 6 hrs Western blotting relative to control.
The test system of series [5] is Hepa-1c1c7. In words: Induction of human NQO1 gene expression in mouse Hepa-1c1c7 cells co-transfected with pGL3-ARE at 10 to 25 uM after 24 hrs by luciferase reporter gene assay. The format is functional, cell-based. In a few lines:
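Hepa1c1c7 cells at about 50% confluency co-transfected with pGL3-ARE firefly luciferase (human NQO1 ARE) and pRL-CMV Renilla as transfection control. After 24 h, cells exposed to compound (10 or 25 µM). Dual luciferase read-out expressed as fold over control; mean ± SD of 3 independent transfections, t-test.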

Series [6] concerns Hepa-1c1c7. In words: Increase of Nrf2 protein level in mouse Hepa-1c1c7 cells at 10 uM for 6 hrs Western blotting relative to control. The format is functional, cell-based. In a few lines:
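Hepa1c1c7 cells exposed to compound at 10 µM for 6 h, with MG132 (25 µM) as reference. Lysates made in digitonin/EDTA with protease inhibitors; 50 µg protein run on 15% SDS-PAGE, blotted to nitrocellulose and probed for Nrf2 with β-actin loading control. Bands quantified by densitometry against untreated control, 3 experiments, independent t-test.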

Series [7] concerns the target T2, Aryl hydrocarbon receptor (Mus musculus, UniProt P30561).
T2 sequence (P30561 whole entry): T1 sequence (P30561 whole entry)
Described as §1. The format is cell-based. The note with it: hepa-1c1c7, 48 h, 1 µM. In a few lines:
as §2

For series [8], the target named is NAD(P)H dehydrogenase [quinone] 1 (Homo sapiens) (UniProt P15559). In words: Induction of […] NQO1 activity in mutant mouse BPrc1 cells assessed as concentration require for 2 fold induction after 48 hrs. The format is cell-based. In a few lines:
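Mutant Hepa1c1c7 line (Bp^rc1, defective Ah-receptor pathway) seeded at 10⁴ cells/well for 24 h, then exposed to compound for 48 h; final DMSO ≤0.5%. Cells lysed with 0.8% digitonin/2 mM EDTA. NQO1 read by menadione-driven MTT reduction (NADP, glucose-6-phosphate regenerating system, FAD, pH 7.4), stopped after 5 min with dicoumarol, A590. Activity taken relative to blank and control wells; CD = concentration doubling basal activity; mean ± SD of 3 determinations.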

Structures are written as SMILES. Calls of active or inactive are those of the source. No cut-off for these calls is given here. Peptide text beside a SMILES is read from it. * marks the point of attachment. Cbz = O=C(OCc1ccccc1)*

Chain of NAD(P)H dehydrogenase [quinone] 1 (Homo sapiens) (P15559 whole entry): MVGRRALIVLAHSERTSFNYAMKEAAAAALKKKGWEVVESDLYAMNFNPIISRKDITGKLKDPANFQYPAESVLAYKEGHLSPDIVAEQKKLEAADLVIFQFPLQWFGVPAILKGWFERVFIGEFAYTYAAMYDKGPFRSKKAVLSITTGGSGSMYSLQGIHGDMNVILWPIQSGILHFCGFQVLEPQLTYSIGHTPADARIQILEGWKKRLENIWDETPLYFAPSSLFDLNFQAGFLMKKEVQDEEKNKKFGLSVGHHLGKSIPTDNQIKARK

With `COc1cc(OC)c2c(c1)O/C(=C\c1ccccc1OC)C2=O`, the viability at 48 h, 5 µM in series [1] was 82%. In addition, in series [2], the fold induction at 48 h, 1 µM was found to be 1.56. The same compound had a fold change (FC) in series [3] of 2.21.
Regarding `CC(C)C[C@@H](C=O)NC(=O)[C@H](CC(C)C)NC(=O)[C@H](CC(C)C)NC(=O)OCc1ccccc1` (Cbz-Leu-Leu-Leu-aldehyde), the result in series [4] was Active.
For `C[S+]([O-])CCCCN=C=S` (stereo not drawn) [SULFORAPHANE], the outcome in series [5] and in series [8] was inactive. In series [6], the result was Active. Also, in series [7], the Activity turned out to be 0.92.
